Test results: ChEMBL document CHEMBL1147080, “Inhibition of hepatitis C virus replication by peroxidation of arachidonate and restoration by vitamin E” (Proc Natl Acad Sci U S A, 2007)
The source made the active and inactive calls. The calls are words filed in the database; no cut-off is given here.

What was measured:
Hepatitis C virus [1] = assay: Inhibition of hepatitis C virus replication in Huh7-K2040 cells in presence of delipidated fetal calf serum assessed viral RNA level at 0.1 mM by RT-PCR relative to control; type: functional
How it was run: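 Huh7-K2040 cells seeded at 4 × 10^5 per 60-mm dish. On day 2 switched to 10% FCS or delipidated FCS with 0.1 mM BSA-conjugated fatty acids for 72 h. HCV RNA measured by real-time RT-PCR in triplicate, normalized to 36B4 by comparative CT, relative to untreated FCS control. Mean ± SD, three independent experiments.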

Hepatitis C virus [2] = assay: Inhibition of hepatitis C virus replication in Huh7-K2040 cells in presence of fetal calf serum assessed viral RNA level at 0.1 mM by RT-PCR relative to control; type: functional
How it was run: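 Huh7-K2040 cells (subgenomic genotype 1b replicon) were seeded at 4 × 10^5 per 60-mm dish. From day 2 they were cultured in 10% FCS with 0.1 mM BSA-conjugated fatty acid for 72 h. HCV RNA was measured by real-time PCR with 36B4 as invariant control (comparative CT), relative to untreated FCS cells; mean ± SD, three independent experiments.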

Hepatitis C virus [3] = assay: Increase in hepatitis C virus replication in Huh7-K2040 cells in presence of delipidated fetal calf serum medium at 0.3 uM by RT-PCR relative to control; type: functional, organism-based; conditions: Hepacivirus hominis
How it was run: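 Replicon-bearing Huh7 cells (genotype 1b subgenomic HCV replicon), 4 × 10^5 cells per 60-mm dish on day 0. On day 2 they were switched to medium with 10% delipidated FCS plus 0.3 μM lipid-soluble vitamin/lipid. Harvested after 72 h. HCV RNA was measured by qRT-PCR, normalized to 36B4 by comparative CT, relative to FCS-cultured controls; mean ± SD of three independent experiments.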

Hepatitis C virus [4] = assay: Inhibition of hepatitis C virus replication in Huh7-K2040 cells in presence of delipidated fetal calf serum medium by RT-PCR; type: functional, organism-based, Hepacivirus hominis
How it was run: (§1)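 Huh7-K2040 replicon cells (4 × 10^5 per 60-mm dish) switched on day 2 to 10% FCS or 10% delipidated FCS with graded BSA-conjugated arachidonate for 72 h. HCV RNA measured by real-time RT-PCR against 36B4 by comparative CT, relative to cells without arachidonate in the same serum. IC50 read from dose–response. Mean ± SD, three independent experiments.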

Hepatitis C virus [5] = assay: Inhibition of hepatitis C virus replication in Huh7-K2040 cells in presence of fetal calf serum medium assessed as increase of malondialdehyde at 0.1 mM relative to control; type: functional, Hepacivirus hominis
How it was run: (§2)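 Huh7 or Huh7-K2040 cells seeded 7 × 10^5 per 60-mm dish. On day 1 switched to 10% FCS or 10% delipidated FCS, with or without 0.1 mM BSA-conjugated arachidonate and 0.3 μM vitamin E, for 16 h. MDA measured by TBARS kit at 532 nm in homogenates of cells pooled from two dishes, normalized to cellular protein. Mean ± SD, three independent experiments.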

[6] = Cytotoxicity against human Huh7-K2040 cells in delipidated fetal calf serum medium; type: cell-based; conditions: huh-7
How it was run: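 Huh7-K2040 replicon cells (7 × 10^5 per 60-mm dish) moved on day 1 to medium with 10% delipidated FCS and 0.1 mM BSA-conjugated arachidonate, or to 10% FCS medium. Cells harvested at set times. Growth followed as total cellular protein by BCA, relative to protein at time 0. Data from a representative experiment.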

Hepatitis C virus [7] = assay: Inhibition of hepatitis C virus replication in Huh7-K2040 cells in presence of fetal calf serum medium by RT-PCR; type: functional, organism-based, Hepacivirus hominis; how it was run: as §1
Hepatitis C virus [8] = assay: Inhibition of hepatitis C virus replication in Huh7-K2040 cells in presence of delipidated fetal calf serum medium assessed as increase of malondialdehyde at 0.1 mM relative to control; type: functional, Hepacivirus hominis; how it was run: as §2
Hepatitis C virus [9] = assay: Reversal of inhibition of hepatitis C virus replication in Huh7-K2040 cells in presence of delipidated fetal calf serum medium assessed as malondialdehyde level at 0.1 mM in presence of vitamin E; type: functional, organism-based; conditions: Hepacivirus hominis; how it was run: as §2
Hepatitis C virus [10] = assay: Inhibition of hepatitis C virus replication in Huh7-K2040 cells in presence of delipidated fetal calf serum medium assessed as increase of malondialdehyde at 0.1 mM after 48 hrs; type: functional, organism-based; conditions: Hepacivirus hominis
How it was run: (§3)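 Huh7-K2040 cells (7 × 10^5 per 60-mm dish) switched on day 1 to 10% delipidated FCS with 0.1 mM BSA-conjugated arachidonate and harvested over a time course up to 72 h. MDA measured by TBARS assay at 532 nm, normalized to protein, relative to cells at time 0. Data from a representative experiment.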

Hepatitis C virus [11] = assay: Inhibition of hepatitis C virus replication in Huh7-K2040 cells in presence of delipidated fetal calf serum medium assessed as reduction in viral RNA level at 0.1 mM after 72 hrs relative to control; type: functional, Hepacivirus hominis; design: scale not given: the % may be the effect or the level left
How it was run: (§4)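 Time course in Huh7-K2040 cells (7 × 10^5 per 60-mm dish) given 10% delipidated FCS plus 0.1 mM BSA-conjugated arachidonate from day 1. HCV RNA measured by TaqMan real-time RT-PCR, normalized to 36B4 by comparative CT, relative to cells at time 0. Data from a representative experiment.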

Hepatitis C virus [12] = assay: Inhibition of hepatitis C virus replication in Huh7-K2040 in presence of delipidated fetal calf serum medium assessed as increase of malondialdehyde at 0.1 mM after 12 to 24 hrs; type: functional, organism-based; conditions: Hepacivirus hominis; how it was run: as §3
Hepatitis C virus [13] = assay: Inhibition of hepatitis C virus replication in Huh7-K2040 cells in presence of delipidated fetal calf serum medium assessed as decrease of malonaldehyde at 0.1 mM after 72 hrs relative to control; design: scale not given: the % may be the effect or the level left
Hepatitis C virus [14] = assay: Inhibition of hepatitis C virus replication in Huh7-K2040 cells in presence of delipidated fetal calf serum medium assessed as reduction in viral RNA level at 0.1 mM after 12 hrs relative to control; type: functional, Hepacivirus hominis; design: scale not given: the % may be the effect or the level left; how it was run: as §4
Hepatitis C virus [15] = assay: Increase of hepatitis C virus replication in Huh7-K2040 cells in fetal calf serum medium in presence of arachidonate by RT-PCR relative to control; type: functional, organism-based; conditions: Hepacivirus hominis
How it was run: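 Replicon Huh7-K2040 cells were seeded at 4 × 10^5 per 60-mm dish. On day 2 they went into 10% FCS or 10% delipidated FCS with 0.1 mM BSA-conjugated arachidonate, ± 0.3 μM vitamin E. Cells were harvested 72 h later. HCV RNA was determined by qRT-PCR (36B4 reference, comparative CT), relative to FCS controls.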

Hepatitis C virus [16] = assay: Restoration of hepatitis C virus replication in Huh7-K2040 cells in delipidated fetal calf serum medium assessed as increase in […] 40 nM in absence of arachidonate by RT-PCR relative to control; type: functional, organism-based; conditions: Hepacivirus hominis
How it was run: (§5)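 Huh7 cells carrying a genotype 1b subgenomic replicon were seeded on day 0. On day 2 they were moved to medium with 10% delipidated FCS, with or without 0.1 mM BSA-conjugated arachidonate, and given graded vitamin E. After 72 h HCV RNA was quantified by real-time PCR against 36B4 (comparative CT), relative to untreated controls kept in 10% FCS; three independent experiments.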

Hepatitis C virus [17] = assay: Increase of hepatitis C virus replication in Huh7-K2040 cells in delipidated fetal calf serum medium in presence of arachidonate by RT-PCR relative to control; type: functional, organism-based; conditions: Hepacivirus hominis; how it was run: as §5
Hepatitis C virus [18] = assay: Restoration of hepatitis C virus replication in Huh7-K2040 cells in presence of delipidated fetal calf serum medium in absence of arachidonate by RT-PCR relative to control; type: functional, organism-based; conditions: Hepacivirus hominis; how it was run: as §5
Hepatitis C virus [19] = assay: Increase of hepatitis C virus replication in Huh7-K2040 cells in delipidated fetal calf serum medium assessed as increase in […] at 40 nM in presence of arachidonate by RT-PCR relative to control; type: functional, organism-based; conditions: Hepacivirus hominis; how it was run: as §5
Hepatitis C virus [20] = assay: Increase of hepatitis C virus replication in Huh7-K2040 cells in fetal calf serum medium in absence of arachidonate by RT-PCR relative to control; type: functional, organism-based; conditions: Hepacivirus hominis

CCCCCCCC/C=C\CCCCCCCC(=O)O
Activity (Hepatitis C virus [1]; Hepacivirus hominis): inactive | Activity (Hepatitis C virus [2]; Hepacivirus hominis): inactive | Activity (Hepatitis C virus [3]): inactive

COC1=C(OC)C(=O)C(C/C=C(\C)CC/C=C(\C)CC/C=C(\C)CCC=C(C)C)=C(C)C1=O
Activity (Hepatitis C virus [3]): Active

O=C1O[C@H]([C@@H](O)CO)C(O)=C1O
Activity (Hepatitis C virus [3]): inactive

CCCCC/C=C\C/C=C\C/C=C\C/C=C\CCCC(=O)O [ARACHIDONIC ACID]
Activity (Hepatitis C virus [1]): 95% | Activity (Hepatitis C virus [2]): 50% | IC50 (Hepatitis C virus [4]): 10 µM | Activity (Hepatitis C virus [5]): 8 | Activity [6]: Non-toxic | IC50 (Hepatitis C virus [7]): 60 µM | Activity (Hepatitis C virus [8]): 48 | Activity (Hepatitis C virus [9]): Active | Activity (Hepatitis C virus [10]): inactive | Activity (Hepatitis C virus [11]): >90% | Activity (Hepatitis C virus [12]): Active | Activity (Hepatitis C virus [13]): >90% | Activity (Hepatitis C virus [14]): 40%

CCCCC/C=C\C/C=C\CCCCCCCC(=O)O [LINOLEIC ACID]
Activity (Hepatitis C virus [2]): 50%

CC/C=C\C/C=C\C/C=C\CCCCCCCC(=O)O [LINOLENIC ACID]
Activity (Hepatitis C virus [2]): 50%

VITAMIN E
Activity (Hepatitis C virus [15]): inactive | Activity (Hepatitis C virus [16]): Active | Activity (Hepatitis C virus [3]): Active | Activity (Hepatitis C virus [17]): 190% | Activity (Hepatitis C virus [18]): Active | Activity (Hepatitis C virus [19]): Active | Activity (Hepatitis C virus [20]): inactive
